Active and inactive are the calls of the source. No cut-off for these calls is given here.
What was measured:
Coagulation factor VII = molecular target: T1, Coagulation factor VII (Homo sapiens, UniProt P08709); assay: Inhibition of factor 7a
T1 sequence (P08709 whole entry): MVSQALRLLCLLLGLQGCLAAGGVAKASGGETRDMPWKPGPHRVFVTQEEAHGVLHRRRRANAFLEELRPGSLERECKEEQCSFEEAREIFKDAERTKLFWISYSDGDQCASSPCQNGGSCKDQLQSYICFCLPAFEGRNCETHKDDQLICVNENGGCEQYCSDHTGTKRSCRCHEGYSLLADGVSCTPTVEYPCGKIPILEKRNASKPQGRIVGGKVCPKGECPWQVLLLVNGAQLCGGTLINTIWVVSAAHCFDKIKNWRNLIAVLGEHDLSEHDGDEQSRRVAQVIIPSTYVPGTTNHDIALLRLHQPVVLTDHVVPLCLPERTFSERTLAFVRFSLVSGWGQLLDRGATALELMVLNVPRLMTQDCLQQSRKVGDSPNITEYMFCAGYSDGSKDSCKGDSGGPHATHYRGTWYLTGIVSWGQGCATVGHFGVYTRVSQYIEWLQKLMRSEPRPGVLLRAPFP

Plasma kallikrein = Plasma kallikrein (Homo sapiens, UniProt P03952); assay: Inhibition of plasma kallikrein; type: cell-free
Plasma kallikrein, sequence (P03952 20-390 limits assumed): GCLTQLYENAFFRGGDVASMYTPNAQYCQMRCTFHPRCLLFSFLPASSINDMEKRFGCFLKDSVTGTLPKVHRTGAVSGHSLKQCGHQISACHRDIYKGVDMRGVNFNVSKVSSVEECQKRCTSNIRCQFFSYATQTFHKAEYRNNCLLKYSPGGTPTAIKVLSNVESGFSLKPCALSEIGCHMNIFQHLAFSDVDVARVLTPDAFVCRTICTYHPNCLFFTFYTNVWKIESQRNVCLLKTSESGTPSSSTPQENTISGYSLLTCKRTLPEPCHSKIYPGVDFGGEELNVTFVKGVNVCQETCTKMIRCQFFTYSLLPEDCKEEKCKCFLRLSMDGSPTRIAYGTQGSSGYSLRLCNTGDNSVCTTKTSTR
Plasma kallikrein, sequence (P03952 391-638 limits assumed): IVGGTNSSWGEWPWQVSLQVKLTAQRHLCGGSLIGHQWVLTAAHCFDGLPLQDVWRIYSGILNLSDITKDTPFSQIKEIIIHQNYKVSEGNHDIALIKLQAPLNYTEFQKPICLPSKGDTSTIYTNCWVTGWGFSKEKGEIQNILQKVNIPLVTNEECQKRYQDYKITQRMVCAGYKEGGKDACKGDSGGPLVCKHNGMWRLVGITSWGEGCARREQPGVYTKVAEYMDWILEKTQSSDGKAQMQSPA

[1] = molecular target: Vitamin K-dependent protein C (Homo sapiens, UniProt P04070); assay: Inhibition of activated protein C
Vitamin K-dependent protein C, sequence (P04070 43-197 limits assumed): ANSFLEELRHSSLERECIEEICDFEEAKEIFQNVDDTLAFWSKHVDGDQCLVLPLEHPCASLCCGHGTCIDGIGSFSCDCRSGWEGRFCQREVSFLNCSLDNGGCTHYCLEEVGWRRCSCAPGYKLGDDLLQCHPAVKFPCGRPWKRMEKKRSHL
Vitamin K-dependent protein C, sequence (P04070 212-461 limits assumed): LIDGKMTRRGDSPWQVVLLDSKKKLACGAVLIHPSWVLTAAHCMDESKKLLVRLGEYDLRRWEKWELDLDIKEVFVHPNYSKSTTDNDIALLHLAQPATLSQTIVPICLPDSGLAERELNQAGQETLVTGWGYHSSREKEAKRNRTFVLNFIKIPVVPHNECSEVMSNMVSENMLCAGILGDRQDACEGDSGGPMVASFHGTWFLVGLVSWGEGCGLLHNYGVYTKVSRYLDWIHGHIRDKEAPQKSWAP

[2] = Half life in iv dosed rat; type: ADME, organism-based; settings: in vivo
[3] = Clearance in iv dosed rat; type: ADME, organism-based; settings: in vivo
[4] = Volume of distribution in iv dosed rat; type: ADME, organism-based; settings: in vivo, read-out: Vdss
Coagulation factor XI = Coagulation factor XI (Homo sapiens, UniProt P03951); assay: Inhibition of factor 11a
Coagulation factor XI, sequence (P03951 19-387 limits assumed): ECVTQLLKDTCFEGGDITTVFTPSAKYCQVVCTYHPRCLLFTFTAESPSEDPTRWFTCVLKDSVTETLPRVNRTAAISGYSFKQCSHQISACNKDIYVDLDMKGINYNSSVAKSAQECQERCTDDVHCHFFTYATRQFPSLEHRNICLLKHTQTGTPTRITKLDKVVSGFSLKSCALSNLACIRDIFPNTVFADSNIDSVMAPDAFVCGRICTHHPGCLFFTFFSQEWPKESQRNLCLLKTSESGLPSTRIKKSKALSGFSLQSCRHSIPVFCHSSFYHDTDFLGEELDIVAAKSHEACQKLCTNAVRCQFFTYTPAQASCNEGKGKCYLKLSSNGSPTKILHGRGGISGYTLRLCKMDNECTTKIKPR
Coagulation factor XI, sequence (P03951 388-625 limits assumed): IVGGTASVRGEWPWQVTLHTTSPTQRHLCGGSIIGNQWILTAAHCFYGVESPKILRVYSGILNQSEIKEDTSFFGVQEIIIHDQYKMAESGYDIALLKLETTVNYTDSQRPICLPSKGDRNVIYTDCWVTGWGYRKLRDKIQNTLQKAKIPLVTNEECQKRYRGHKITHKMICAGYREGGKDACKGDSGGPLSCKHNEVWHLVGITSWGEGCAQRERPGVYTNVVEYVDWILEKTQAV

Coagulation factor X = Coagulation factor X (Homo sapiens, UniProt P00742); assay: Inhibition of factor 10a
Coagulation factor X, sequence (P00742 41-179 limits assumed): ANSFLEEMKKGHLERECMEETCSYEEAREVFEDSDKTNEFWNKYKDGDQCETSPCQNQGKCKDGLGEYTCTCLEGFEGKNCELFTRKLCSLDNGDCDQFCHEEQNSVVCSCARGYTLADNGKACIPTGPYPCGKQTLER
Coagulation factor X, sequence (P00742 235-488 limits assumed): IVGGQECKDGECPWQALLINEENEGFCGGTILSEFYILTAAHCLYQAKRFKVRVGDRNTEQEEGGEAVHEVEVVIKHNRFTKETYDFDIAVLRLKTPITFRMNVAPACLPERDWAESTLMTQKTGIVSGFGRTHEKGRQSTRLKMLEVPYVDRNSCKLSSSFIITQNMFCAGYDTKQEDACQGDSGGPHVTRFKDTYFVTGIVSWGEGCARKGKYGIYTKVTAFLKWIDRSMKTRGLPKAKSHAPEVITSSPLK

Prothrombin = Prothrombin (Homo sapiens, UniProt P00734); assay: Inhibition of thrombin
Plasma [5] = assay: Anticoagulant activity in human plasma measured by activated […] time; type: functional
Outline: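 Activated partial thromboplastin time in human plasma. Plasma was incubated with compound for 2 min. aPTT reagent was added and incubated 3 min. Prewarmed 30 mM CaCl2 was added and clotting was read up to 300 s. The concentration doubling clotting time was taken from the dose-response curve.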

Plasma [6] = assay: Anticoagulant activity in human plasma measured by prothrombin time; type: functional
Outline: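 Human plasma with compound prewarmed 3 min at 37 °C, then prewarmed thromboplastin reagent containing calcium added; clotting read over 300 s. Concentration doubling clotting time (2× PT) derived from dose-response curve.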

Trypsin = Trypsin (Homo sapiens, UniProt P07477+P07478+P35030); assay: Inhibition of trypsin; type: protein assay
Outline: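 Trypsin activity was read with the fluorogenic substrate Glp-Pro-Arg-AMC. Conditions were 50 nM enzyme and 50 µM substrate in 100 mM Tris-HCl, 200 mM NaCl and 0.02% Tween 20 at pH 7.4. Ten-point dose-response endpoints were taken after 15-30 min at 30 °C. Released AMC was read at ex 355/em 460 nm, and IC50 came from a one-site nonlinear least-squares fit.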

Rattus norvegicus = assay: Efficacy in rat venous thrombosis model assessed as reduction in thrombus weight at 0.25 mg/kg, iv; type: functional, organism-based; design: dose 0.25 mg/kg
Outline: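 Intravenous infusion at 0.0625 or 0.25 mg/kg in 0.1 M NaOAc pH 4.0 vehicle, started 5 min before induction; clot isolated and weighed 10 min postchallenge. n = 9; Tukey-Kramer test versus vehicle.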

Homo sapiens [7] = species: Homo sapiens; assay: Selectivity for factor 11a over thrombin
Outline: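 IC50s against factor XIa and thrombin were compared as fold selectivity. Both enzymes used Glp-Pro-Arg-AMC, with 50 nM enzyme and 50 µM substrate in Tris-HCl/NaCl/0.02% Tween 20 at pH 7.4. Ten-point endpoint assays ran for 15-30 min at 30 °C with AMC fluorescence read at 355/460 nm. IC50 came from a one-site dose-response fit.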

Homo sapiens [8] = species: Homo sapiens; assay: Selectivity for factor 11a over factor 10a
Outline: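 Fold selectivity compared IC50s against factor XIa and factor Xa, both in Tris-HCl/NaCl/Tween 20 buffer at pH 7.4. FXIa: Glp-Pro-Arg-AMC, 50 nM enzyme, 50 µM substrate, 15-30 min at 30 °C. FXa: H-Pro-Phe-Arg-AMC at twice those concentrations, 60 min.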

| Compound | IC50 (Coagulation factor XI) [nM] | IC50 (Coagulation factor X) [nM] | IC50 (Prothrombin) [nM] | further results |
| --- | --- | --- | --- | --- |
| CC(C)[C@H](NC(=O)[C@H](Cc1cccnc1)NC(=O)N[C@H](C)c1ccc(F)cc1)C(=O)N[C@@H](CCCN=C(N)N)C(=O)c1nccs1 | 28 |  | 523 |  |
| CC(C)[C@H](NC(=O)[C@H](Cc1ccccc1)NNC(=O)Cc1ccco1)C(=O)N[C@@H](CCCNC(=N)N)C(=O)c1nccs1 | 2600 |  |  |  |
| CC(C)[C@H](NC(=O)[C@@H](NC(=O)N[C@@H](C)c1ccc(Br)cc1)C1CCCCC1)C(=O)N[C@@H](CCCN=C(N)N)C(=O)c1nccs1 | 132 | 14900 | 5600 |  |
| CC(C)C[C@H](NC(=O)NCc1ccc(F)cc1)C(=O)N[C@H](C(=O)N[C@@H](CCCNC(=N)N)C(=O)c1nccs1)C(C)C | 114 | > 20000 | 3100 |  |
| CC(C)[C@H](NC(=O)[C@H](Cc1ccc(O)cc1)NC(=O)N[C@H](C)c1ccc(Br)cc1)C(=O)N[C@@H](CCCNC(=N)N)C(=O)c1nccs1 |  |  |  | IC50 (Trypsin): 12 nM; Activity (Rattus norvegicus): Active; Selectivity ratio (Homo sapiens [7]): 340; Selectivity ratio (Homo sapiens [8]): 267; 2aPTT (Plasma [5]): 2.4 µM; 2PT (Plasma [6]): 25 µM |
| CC(C)[C@H](NC(=O)[C@H](Cc1ccccc1)NNC(=O)Nc1ccccc1)C(=O)N[C@@H](CCCNC(=N)N)C(=O)c1nccs1 | 1920 | > 20000 | 935 |  |
| CC(C)C[C@H](NC(=O)NCc1ccc(Cl)cc1Cl)C(=O)N[C@H](C(=O)N[C@@H](CCCN=C(N)N)C(=O)c1nccs1)C(C)C | 45 | 13000 | 386 |  |
| CC(C)[C@H](NC(=O)[C@H](Cc1cccnc1)NC(=O)N[C@@H](C)c1ccc(F)cc1)C(=O)N[C@@H](CCCNC(=N)N)C(=O)c1nccs1 | 533 |  | 606 |  |
| CC(C)[C@H](NC(=O)[C@H](Cc1ccccc1)NNC(=O)c1ccco1)C(=O)N[C@@H](CCCNC(=N)N)C(=O)c1nccs1 | 2200 |  |  |  |
| CC(C)[C@H](NC(=O)[C@H](Cc1ccccc1)NNS(=O)(=O)c1ccc(Cl)c(Cl)c1)C(=O)N[C@@H](CCCNC(=N)N)C(=O)c1nccs1 | 2300 |  |  |  |
| CC(C)[C@H](NC(=O)[C@H](CCCN=C(N)N)NC(=O)N[C@H](C)c1ccc(Br)cc1)C(=O)N[C@@H](CCCN=C(N)N)C(=O)c1nccs1 | 7 | 250 | 440 |  |
| CCOC(=O)C(CC(C)C)NC(=O)NN[C@@H](Cc1ccccc1)C(=O)N[C@H](C(=O)N[C@@H](CCCNC(=N)N)C(=O)c1nccs1)C(C)C (some centres undefined) | 403 | 15400 | 2100 |  |
| CC(C)[C@H](NC(=O)[C@H](CC(N)=O)NC(=O)N[C@H](C)c1ccc(Br)cc1)C(=O)N[C@@H](CCCNC(=N)N)C(=O)c1nccs1 | 8 | 1600 | 400 | 2aPTT (Plasma [5]): 0.56 µM; 2PT (Plasma [6]): 26.3 µM |
| CC(C)[C@H](NC(=O)[C@@H](NC(=O)N[C@H](C)c1ccc(Br)cc1)C1CCCCC1)C(=O)N[C@@H](CCCNC(=N)N)C(=O)c1nccs1 | 10 | 2700 | 976 | 2aPTT (Plasma [5]): 15.4 µM; 2PT (Plasma [6]): 178.6 µM |
| CC(C)C[C@H](NC(=O)NCc1ccc(Cl)c(Cl)c1)C(=O)N[C@@H](Cc1ccccc1)C(=O)N[C@@H](CCCN=C(N)N)C(=O)c1nccs1 | 710 | 8500 | 27000 |  |

Further lines, with some results ahead:

| IC50 (Coagulation factor XI) [nM] | IC50 (Coagulation factor X) [nM] | IC50 (Prothrombin) [nM] | Compound | further results |
| --- | --- | --- | --- | --- |
| 6 | 1600 | 2040 | CC(C)[C@H](NC(=O)[C@H](Cc1ccc(O)cc1)NC(=O)N[C@H](C)c1ccc(Br)cc1)C(=O)N[C@@H](CCCN=C(N)N)C(=O)c1nccs1 | IC50 (Coagulation factor VII): 38000 nM; IC50 (Plasma kallikrein): 10 nM; IC50 [1]: 20700 nM; half-life [2]: 45 min; clearance [3]: 32 mL/min/kg; Vd [4]: 0.236 L/kg |
|  | > 200000 | > 200000 | CC(=O)N[C@@H](CC(C)C)C(=O)N[C@H](C(=O)N[C@@H](CCCN=C(N)N)C(=O)c1nccs1)C(C)C |  |
| 30 | 1900 | 1100 | CC(C)[C@H](NC(=O)[C@H](CCCNC(N)=O)NC(=O)N[C@H](C)c1ccc(Br)cc1)C(=O)N[C@@H](CCCNC(=N)N)C(=O)c1nccs1 | 2aPTT (Plasma [5]): 1.35 µM; 2PT (Plasma [6]): 48.6 µM |
| 136 | > 20000 | 2800 | CC(C)C[C@H](NC(=O)NCc1ccccc1)C(=O)N[C@H](C(=O)N[C@@H](CCCNC(=N)N)C(=O)c1nccs1)C(C)C |  |
| 76 | 85000 | 2600 | CCC(C)[C@H](NC(=O)[C@H](CC(C)C)NC(=O)NCc1ccc(Cl)c(Cl)c1)C(=O)N[C@@H](CCCN=C(N)N)C(=O)c1nccs1 (some centres undefined) |  |
| 920 | 22000 | 10000 | CC(C)C[C@H](NC(=O)NCc1ccc(Cl)c(Cl)c1)C(=O)N[C@@H](C)C(=O)N[C@@H](CCCNC(=N)N)C(=O)c1nccs1 |  |
| 356 |  |  | CC(C)C[C@H](NC(=O)OCc1ccccc1)C(=O)N[C@H](C(=O)N[C@@H](CCCN=C(N)N)C(=O)c1nccs1)C(C)C |  |
| 12 | 1400 | 1400 | CC(C)[C@H](NC(=O)[C@H](Cc1cccnc1)NC(=O)N[C@H](C)c1ccc(Br)cc1)C(=O)N[C@@H](CCCNC(=N)N)C(=O)c1nccs1 | Selectivity ratio (Homo sapiens [8]): 200; 2aPTT (Plasma [5]): 2.4 µM; 2PT (Plasma [6]): 31 µM |
| 10 | 15000 | 1400 | CC(C)C[C@H](NC(=O)NC(C)c1ccc(Br)cc1)C(=O)N[C@H](C(=O)N[C@@H](CCCNC(=N)N)C(=O)c1nccs1)C(C)C (some centres undefined) | Selectivity ratio (Homo sapiens [7]): 140; Selectivity ratio (Homo sapiens [8]): 1500 |
| 160 |  | 4300 | CC(C)[C@H](NC(=O)[C@H](Cc1ccccc1)NNC(=O)NCc1ccc(F)cc1)C(=O)N[C@@H](CCCNC(=N)N)C(=O)c1nccs1 |  |
| 9200 | > 200000 | 12000 | CC(C)C[C@H](NC(=O)NCc1ccc(Cl)c(Cl)c1)C(=O)N[C@H](C(=O)N[C@@H](CCCN=C(N)N)C(=O)c1nccs1)C(C)(C)C |  |
| 90 | 14200 | 6700 | CC(C)[C@H](NC(=O)[C@H](Cc1ccccc1)NNC(=O)NCc1ccc(Cl)c(Cl)c1)C(=O)N[C@@H](CCCNC(=N)N)C(=O)c1nccs1 |  |
| 340 | > 200000 | 7700 | CC(C)C[C@H](NC(=O)NCc1ccc(Cl)c(Cl)c1)C(=O)N[C@H](C(=O)N[C@@H](CCCNC(=N)N)C(=O)c1nccs1)C1CCCCC1 |  |
| 258 | 14300 | 2100 | CCOC(=O)C(Cc1ccccc1)NC(=O)NN[C@@H](Cc1ccccc1)C(=O)N[C@H](C(=O)N[C@@H](CCCNC(=N)N)C(=O)c1nccs1)C(C)C (some centres undefined) |  |
| 63 | > 20000 | 876 | CC(C)C[C@H](NC(=O)NCc1ccc(Cl)c(Cl)c1)C(=O)N[C@H](C(=O)N[C@@H](CCCN=C(N)N)C(=O)c1nccs1)C(C)C |  |
| 29 | 2100 | 710 | CC(C)[C@H](NC(=O)[C@H](Cc1c[nH]c2ccccc12)NC(=O)N[C@H](C)c1ccc(Br)cc1)C(=O)N[C@@H](CCCNC(=N)N)C(=O)c1nccs1 |  |
| 200 | 1700 | 1000 | CC(C)C[C@H](NC(=O)NCc1ccc(Cl)c(Cl)c1)C(=O)N[C@@H](Cc1ccc(O)cc1)C(=O)N[C@@H](CCCNC(=N)N)C(=O)c1nccs1 |  |

Source: ChEMBL document CHEMBL1138224, “Design, synthesis, and biological evaluation of peptidomimetic inhibitors of factor XIa as novel anticoagulants” (J Med Chem, 2006)
